{
  "source": "ChEMBL document CHEMBL3232763",
  "about": "“Synthesis of 6-cinnamoyl-2H-benzo[b][1,4]oxazin-3(4H)-ones and their effects on A549 lung cancer cell growth” (Eur J Med Chem, 2014)",
  "key": {"A549 [1]": {"tested_on": "A549", "assay": "Cytotoxicity against human A549 cells assessed as change in cell morphology at 5 uM after 48 hrs by phase contrast microscopic analysis", "assay_type": "functional, cell-based", "outline": "(§1)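 A549 cells (RPMI-1640, 10% bovine calf serum, 37 °C, 5% CO2) treated with compound at 5 µM or 0.1% DMSO control for 24 h or 48 h; morphology and cell density inspected by phase contrast microscopy.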"}, "A549 [2]": {"tested_on": "A549", "assay": "Cytotoxicity against human A549 cells assessed as decrease in cell density at 5 uM after 24 to 48 hrs by phase contrast microscopic analysis", "assay_type": "functional, cell-based", "outline": "as §1"}, "A549 [3]": {"tested_on": "A549", "assay": "Cytotoxicity against human A549 cells assessed as growth inhibition measured at 48 hrs by SRB assay", "assay_type": "functional, cell-based", "conditions": "for IC50: A549, 48 h", "outline": "(§2)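 Sulforhodamine B assay: A549 cells seeded in 96-well plates, exposed 48 h to 1, 5 or 10 µM or 0.1% DMSO; survival expressed relative to DMSO-treated cells; triplicate assays, mean ± SE (n = 3); IC50 at 48 h derived.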"}, "A549 [4]": {"tested_on": "A549", "assay": "Induction of autophagy in human A549 cells assessed as increase in acidic vesicles accumulation at 5 uM after 48 hrs by acridine orange staining-based fluorescence microscopic analysis", "assay_type": "functional, cell-based", "outline": "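A549 cells treated 48 h at 5 µM, then stained with acridine orange (5 µg/ml) for 1 min at room temperature, washed twice with PBS, and acidic vesicles viewed by fluorescence microscopy (200×).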"}, "A549 [5]": {"tested_on": "A549", "assay": "Induction of autophagy in human A549 cells assessed as upregulation of LC3-2 protein expression at 5 uM after 48 hrs by Western blot analysis", "assay_type": "functional, cell-based", "outline": "(§3)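 Cells treated 48 h at 5 µM, washed with ice-cold PBS, lysed, protein quantified by Bradford; SDS electrophoresis, PVDF transfer, blocking in 5% milk/PBST; probed overnight at 4 °C with rabbit anti-human LC3b and GAPDH antibodies, HRP secondaries, film detection; LC3-II band density normalised to loading control.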"}, "A549 [6]": {"tested_on": "A549", "assay": "Cell cycle arrest in human A549 cells assessed as accumulation at G1 phase at 5 uM after 48 hrs by propidium iodide staining-based flow cytometric analysis (reference value: 50.70%)", "assay_type": "functional"}, "A549 [7]": {"tested_on": "A549", "assay": "Cell cycle arrest in human A549 cells assessed as accumulation at G2 phase at 5 uM after 48 hrs by propidium iodide staining-based flow cytometric analysis (reference value: 9.63%)", "assay_type": "functional"}, "A549 [8]": {"tested_on": "A549", "assay": "Cell cycle arrest in human A549 cells assessed as accumulation at S phase at 5 uM after 48 hrs by propidium iodide staining-based flow cytometric analysis (reference value: 39.68%)", "assay_type": "functional"}, "A549 [9]": {"tested_on": "A549", "assay": "Induction of apoptosis in human A549 cells assessed as chromatin condensation at 5 uM measured at 48 hrs by Hoechst 33258 staining-based fluorescence microscopic analysis", "assay_type": "functional, cell-based", "outline": "(§4)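 After 48 h with 5 µM compound or 0.1% DMSO, A549 cells in 24-well plates stained with 10 µg/ml Hoechst 33258 for 30 min at 37 °C, washed twice with PBS, and nuclei examined by fluorescence microscopy for chromatin condensation and apoptotic bodies.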"}, "A549 [10]": {"tested_on": "A549", "assay": "Induction of apoptosis in human A549 cells assessed as increase in apoptotic bodies formation at 5 uM measured at 48 hrs by Hoechst 33258 staining-based fluorescence microscopic analysis", "assay_type": "functional, cell-based", "outline": "as §4"}, "A549 [11]": {"tested_on": "A549", "assay": "Induction of necrosis in human A549 cells at 10 uM after 48 hrs by LDH release assay", "assay_type": "functional, cell-based", "outline": "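LDH level measured in A549 cells after 48 h with 10 µM compound or untreated control, using a commercial kit per manufacturer's instructions; mean ± SE, n = 3.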"}, "A549 [12]": {"tested_on": "A549", "assay": "Cytotoxicity against human A549 cells assessed as inhibition of cell viability at 10 uM after 48 hrs by SRB assay relative to control", "assay_type": "functional", "outline": "as §2"}, "A549 [13]": {"tested_on": "A549", "assay": "Induction of autophagy in human A549 cells assessed as effect on LC3-2 protein expression at 5 uM after 48 hrs by Western blot analysis", "assay_type": "functional, cell-based", "outline": "as §3"}},
  "note": "Activity calls are given as the source filed them. The rule behind the calls is not given here.",
  "data": [
    {"compound": "O=C1COc2ccc(C(=O)/C=C/c3ccccc3)cc2N1", "values": [
      {"measurement": "Activity", "setting": "A549 [1]", "result": "inactive"},
      {"measurement": "Activity", "setting": "A549 [2]", "result": "Active"},
      {"measurement": "growth inhibition (GI)", "setting": "A549 [3]", "result": "Dose-dependent effect"},
      {"measurement": "IC50", "setting": "A549 [3]", "result": 5.46, "unit": "µM"},
      {"measurement": "Activity", "setting": "A549 [4]", "result": "inactive"},
      {"measurement": "Activity", "setting": "A549 [5]", "result": "inactive"},
      {"measurement": "Activity", "setting": "A549 [6]", "result": 55.27, "unit": "%"},
      {"measurement": "Activity", "setting": "A549 [7]", "result": 12.66, "unit": "%"},
      {"measurement": "Activity", "setting": "A549 [8]", "result": 32.08, "unit": "%"},
      {"measurement": "Activity", "setting": "A549 [9]", "result": "inactive"},
      {"measurement": "Activity", "setting": "A549 [10]", "result": "inactive"},
      {"measurement": "Activity", "setting": "A549 [11]", "result": "inactive"}
    ]},
    {"compound": "O=C1COc2ccc(C(=O)/C=C/c3ccc4ccccc4c3)cc2N1", "values": [
      {"measurement": "Activity", "setting": "A549 [1]", "result": "inactive"}
    ]},
    {"compound": "COc1cc(/C=C/C(=O)c2ccc3c(c2)NC(=O)CO3)cc(OC)c1", "values": [
      {"measurement": "Activity", "setting": "A549 [1]", "result": "inactive"},
      {"measurement": "Activity", "setting": "A549 [2]", "result": "Active"},
      {"measurement": "growth inhibition (GI)", "setting": "A549 [3]", "result": "Dose-dependent effect"},
      {"measurement": "IC50", "setting": "A549 [3]", "result": 3.29, "unit": "µM"},
      {"measurement": "Activity", "setting": "A549 [12]", "result": 24, "unit": "%"},
      {"measurement": "Activity", "setting": "A549 [4]", "result": "Active"},
      {"measurement": "Activity", "setting": "A549 [5]", "result": "Active"},
      {"measurement": "Activity", "setting": "A549 [6]", "result": 75.46, "unit": "%"},
      {"measurement": "Activity", "setting": "A549 [7]", "result": 15.29, "unit": "%"},
      {"measurement": "Activity", "setting": "A549 [8]", "result": 9.25, "unit": "%"},
      {"measurement": "Activity", "setting": "A549 [9]", "result": "inactive"},
      {"measurement": "Activity", "setting": "A549 [10]", "result": "inactive"},
      {"measurement": "Activity", "setting": "A549 [11]", "result": "inactive"}
    ]},
    {"compound": "O=C1COc2ccc(C(=O)/C=C/c3ccc(OCc4ccccc4)cc3)cc2N1", "values": [
      {"measurement": "Activity", "setting": "A549 [1]", "result": "inactive"}
    ]},
    {"compound": "O=c1[nH]cc(F)c(=O)[nH]1", "note": "[FLUOROURACIL]", "values": [
      {"measurement": "IC50", "setting": "A549 [3]", "result": 0.98, "unit": "µM"}
    ]},
    {"compound": "O=C1COc2ccc(C(=O)/C=C/c3ccc4c(c3)OCO4)cc2N1", "values": [
      {"measurement": "Activity", "setting": "A549 [1]", "result": "inactive"},
      {"measurement": "Activity", "setting": "A549 [2]", "result": "Active"},
      {"measurement": "growth inhibition (GI)", "setting": "A549 [3]", "result": "Dose-dependent effect"},
      {"measurement": "IC50", "setting": "A549 [3]", "result": 16.3, "unit": "µM"},
      {"measurement": "Activity", "setting": "A549 [4]", "result": "inactive"},
      {"measurement": "Activity", "setting": "A549 [13]", "result": "inactive"},
      {"measurement": "Activity", "setting": "A549 [6]", "result": 63.37, "unit": "%"},
      {"measurement": "Activity", "setting": "A549 [7]", "result": 10.33, "unit": "%"},
      {"measurement": "Activity", "setting": "A549 [8]", "result": 26.3, "unit": "%"},
      {"measurement": "Activity", "setting": "A549 [9]", "result": "inactive"},
      {"measurement": "Activity", "setting": "A549 [10]", "result": "inactive"},
      {"measurement": "Activity", "setting": "A549 [11]", "result": "inactive"}
    ]},
    {"compound": "COc1ccc(/C=C/C(=O)c2ccc3c(c2)NC(=O)CO3)c(OC)c1", "values": [
      {"measurement": "Activity", "setting": "A549 [1]", "result": "inactive"},
      {"measurement": "Activity", "setting": "A549 [2]", "result": "Active"},
      {"measurement": "growth inhibition (GI)", "setting": "A549 [3]", "result": "Dose-dependent effect"},
      {"measurement": "IC50", "setting": "A549 [3]", "result": 6.49, "unit": "µM"},
      {"measurement": "Activity", "setting": "A549 [4]", "result": "Active"},
      {"measurement": "Activity", "setting": "A549 [5]", "result": "Active"},
      {"measurement": "Activity", "setting": "A549 [6]", "result": 57.92, "unit": "%"},
      {"measurement": "Activity", "setting": "A549 [7]", "result": 11.5, "unit": "%"},
      {"measurement": "Activity", "setting": "A549 [8]", "result": 30.59, "unit": "%"},
      {"measurement": "Activity", "setting": "A549 [9]", "result": "inactive"},
      {"measurement": "Activity", "setting": "A549 [10]", "result": "inactive"},
      {"measurement": "Activity", "setting": "A549 [11]", "result": "inactive"}
    ]},
    {"compound": "O=C1COc2ccc(C(=O)/C=C/c3ccc(Cl)cc3)cc2N1", "values": [
      {"measurement": "Activity", "setting": "A549 [1]", "result": "inactive"}
    ]}
  ]
}
